Reference: ChEMBL document CHEMBL4689842, “EUbOPEN Chemogenomics Library wave 1” (2021)
Several values for one entry are separate records, joined by “and”; a condition that tells them apart may be missing. Equal values may be shown once.

Tested on: HEK-293T
Assay: Multiplex assay against HEK293T;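 as to Population Tubulin-Different-Phenotype (%): share of the cells with healthy nuclei that show this phenotype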
Format: toxicity, cell-based
Conditions: human
Method in brief: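 Tubulin, mitochondrial-mass and membrane-permeability phenotypes are per cents of healthy-nucleus cells. Cells were gated by CellPathfinder machine learning into Hoechst high-intensity objects or normal cells, normal cells into healthy, pyknosed or fragmented nuclei, and pyknosed cells into mitotic or apoptotic. Before that, live cells stained at seeding with Hoechst33342, BioTracker Green Microtubule Cytoskeleton Dye, MitoTracker Red and Annexin V Alexa Fluor 680 were imaged on a CQ1 microscope at 37°C and 5% CO2 after compound addition.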

[1] = 12 h, 10 µM, compound concentration 10 uM, replicate 1
[2] = 12 h, 10 µM, compound concentration 10 uM, replicate 2
[3] = 24 h, 10 µM, compound concentration 10 uM, replicate 1
[4] = 24 h, 10 µM, compound concentration 10 uM, replicate 2
[5] = 12 h, 1 µM, compound concentration 1 uM, replicate 1
[6] = 12 h, 1 µM, compound concentration 1 uM, replicate 2
[7] = 24 h, 1 µM, compound concentration 1 uM, replicate 1
[8] = 24 h, 1 µM, compound concentration 1 uM, replicate 2

Question: For `CCN(CC)S(=O)(=O)Nc1cccc(-c2ccc3c(NC(=O)C4CC4)n[nH]c3c2)c1`, which “Population Apoptotic (%)” value [1] is on record?
Answer: 14% and 17%

Question: And the “Population Fragmented Nuclei (%)” value [1]?
Answer: 23% and 22%

Question: What about the “Population Healthy Nuclei (%)” value [1] of the same compound?
Answer: 31% and 60%

Question: What about the “Population Hoechst High Intensity Objects (%)” value [1] of the same compound?
Answer: 17% and 14%

Question: And the “Population Membrane Permeable-Phenotype (%)” value [1]?
Answer: 7% and 4%

Question: What about the “Population Mitochondria Different-Phenotype (%)” value [1] of the same compound?
Answer: 5% and 3%

Question: And the “Population Mitotic Cells (%)” value [1]?
Answer: 85% and 82%

Question: And the “Population Normal (%)” value [1]?
Answer: 82% and 85%

Question: What about the “Population Pyknosed Nuclei (%)” value [1] of the same compound?
Answer: 45% and 17%

Question: And the “Population Tubulin-Different-Phenotype (%)” value [1]?
Answer: 6% and 1%

Question: And the “Total Cell Count” value [1]?
Answer: 531 and 471

Question: And the “Population Apoptotic (%)” value [2]?
Answer: 13% and 5%

Question: What about the “Population Healthy Nuclei (%)” value [2] of the same compound?
Answer: 76% and 84%

Question: And the “Population Hoechst High Intensity Objects (%)” value [2]?
Answer: 4% and 2%

Question: And the “Population Membrane Permeable-Phenotype (%)” value [2]?
Answer: 1% and 0%

Question: And the “Population Mitotic Cells (%)” value [2]?
Answer: 86% and 94%

Question: What about the “Population Normal (%)” value [2] of the same compound?
Answer: 95% and 97%

Question: What about the “Population Tubulin-Different-Phenotype (%)” value [2] of the same compound?
Answer: 10% and 4%

Question: What about the “Total Cell Count” value [2] of the same compound?
Answer: 940 and 1848

Question: What about the “Population Apoptotic (%)” value [3] of the same compound?
Answer: 19% and 16%

Question: And the “Population Fragmented Nuclei (%)” value [3]?
Answer: 22% and 21%

Question: And the “Population Healthy Nuclei (%)” value [3]?
Answer: 34% and 70%

Question: And the “Population Hoechst High Intensity Objects (%)” value [3]?
Answer: 14% and 9%

Question: What about the “Population Membrane Permeable-Phenotype (%)” value [3] of the same compound?
Answer: 7% and 8%

Question: And the “Population Mitotic Cells (%)” value [3]?
Answer: 80% and 83%

Question: And the “Population Normal (%)” value [3]?
Answer: 85% and 90%

Question: And the “Total Cell Count” value [3]?
Answer: 487 and 501

Question: What about the “Population Apoptotic (%)” value [4] of the same compound?
Answer: 4% and 8%

Question: And the “Population Healthy Nuclei (%)” value [4]?
Answer: 67% and 71%

Question: And the “Population Hoechst High Intensity Objects (%)” value [4]?
Answer: 4% and 6%

Question: And the “Population Membrane Permeable-Phenotype (%)” value [4]?
Answer: 2% and 1%

Question: And the “Population Mitochondria Different-Phenotype (%)” value [4]?
Answer: 22%

Question: What about the “Population Mitotic Cells (%)” value [4] of the same compound?
Answer: 95% and 91%

Question: What about the “Population Normal (%)” value [4] of the same compound?
Answer: 95% and 93%

Question: What does the source list for `COc1ccc(S(=O)(=O)N(CCO)c2ccccc2CN(C)C/C=C/c2ccc(Cl)cc2)cc1.O=P(O)(O)O`?
Answer: Population Apoptotic (%) [5]: 42%; Population Fragmented Nuclei (%) [5]: 11%; Population Healthy Nuclei (%) [5]: 28%; Population Hoechst High Intensity Objects (%) [5]: 16%; Population Membrane Permeable-Phenotype (%) [5]: 6%; Population Mitochondria Different-Phenotype (%) [5]: 79%; Population Mitotic Cells (%) [5]: 57%; Population Normal (%) [5]: 83%; Population Pyknosed Nuclei (%) [5]: 59%; Population Tubulin-Different-Phenotype (%) [5]: 87%; Total Cell Count [5]: 585; Population Apoptotic (%) [6]: 35%; Population Fragmented Nuclei (%) [6]: 1%; Population Healthy Nuclei (%) [6]: 67%; Population Hoechst High Intensity Objects (%) [6]: 7%; Population Membrane Permeable-Phenotype (%) [6]: 3%; Population Mitochondria Different-Phenotype (%) [6]: 90%; Population Mitotic Cells (%) [6]: 64%; Population Normal (%) [6]: 92%; Population Pyknosed Nuclei (%) [6]: 30%; Population Tubulin-Different-Phenotype (%) [6]: 90%; Total Cell Count [6]: 929; Population Apoptotic (%) [1]: 14%; Population Fragmented Nuclei (%) [1]: 11%; Population Healthy Nuclei (%) [1]: 67%; Population Hoechst High Intensity Objects (%) [1]: 8%; Population Membrane Permeable-Phenotype (%) [1]: 6%; Population Mitochondria Different-Phenotype (%) [1]: 9%; Population Mitotic Cells (%) [1]: 85%; Population Normal (%) [1]: 91%; Population Pyknosed Nuclei (%) [1]: 21%; Population Tubulin-Different-Phenotype (%) [1]: 25%; Total Cell Count [1]: 633; Population Apoptotic (%) [2]: 13%; Population Fragmented Nuclei (%) [2]: 6%; Population Healthy Nuclei (%) [2]: 87%; Population Hoechst High Intensity Objects (%) [2]: 3%; Population Mitochondria Different-Phenotype (%) [2]: 21%; Population Mitotic Cells (%) [2]: 86%; Population Normal (%) [2]: 96%; Population Pyknosed Nuclei (%) [2]: 6%; Population Tubulin-Different-Phenotype (%) [2]: 36%; Total Cell Count [2]: 1412; Population Apoptotic (%) [7]: 61%; Population Fragmented Nuclei (%) [7]: 13%; Population Healthy Nuclei (%) [7]: 25%; Population Hoechst High Intensity Objects (%) [7]: 18%; Population Membrane Permeable-Phenotype (%) [7]: 7%; Population Mitochondria Different-Phenotype (%) [7]: 81%; Population Mitotic Cells (%) [7]: 38%; Population Normal (%) [7]: 81%; Population Pyknosed Nuclei (%) [7]: 60%; Population Tubulin-Different-Phenotype (%) [7]: 85%; Total Cell Count [7]: 551; Population Apoptotic (%) [8]: 43%; Population Fragmented Nuclei (%) [8]: 1%; Population Healthy Nuclei (%) [8]: 59%; Population Hoechst High Intensity Objects (%) [8]: 10%; Population Membrane Permeable-Phenotype (%) [8]: 2%; Population Mitochondria Different-Phenotype (%) [8]: 95%; Population Mitotic Cells (%) [8]: 56%; Population Normal (%) [8]: 89%; Population Pyknosed Nuclei (%) [8]: 38%; Population Tubulin-Different-Phenotype (%) [8]: 77%; Total Cell Count [8]: 913; Population Apoptotic (%) [3]: 17%; Population Fragmented Nuclei (%) [3]: 8%; Population Healthy Nuclei (%) [3]: 80%; Population Hoechst High Intensity Objects (%) [3]: 6%; Population Membrane Permeable-Phenotype (%) [3]: 10%; Population Mitochondria Different-Phenotype (%) [3]: 8%; Population Mitotic Cells (%) [3]: 82%; Population Normal (%) [3]: 93%; Population Pyknosed Nuclei (%) [3]: 11%; Population Tubulin-Different-Phenotype (%) [3]: 31%; Total Cell Count [3]: 745; Population Apoptotic (%) [4]: 5%; Population Fragmented Nuclei (%) [4]: 15%; Population Hoechst High Intensity Objects (%) [4]: 2%; Population Mitotic Cells (%) [4]: 94%; Population Normal (%) [4]: 97%; Population Pyknosed Nuclei (%) [4]: 4%; Population Tubulin-Different-Phenotype (%) [4]: 37%; Total Cell Count [4]: 2203

Question: Which results are given for `C=CCn1c(=O)c2cnc(Nc3ccc(N4CCN(C)CC4)cc3)nc2n1-c1cccc(C(C)(C)O)n1` [ADAVOSERTIB]?
Answer: Population Apoptotic (%) [5]: 16%; Population Fragmented Nuclei (%) [5]: 23%; Population Healthy Nuclei (%) [5]: 36%; Population Hoechst High Intensity Objects (%) [5]: 14%; Population Membrane Permeable-Phenotype (%) [5]: 4%; Population Mitochondria Different-Phenotype (%) [5]: 3%; Population Mitotic Cells (%) [5]: 83%; Population Normal (%) [5]: 85%; Population Pyknosed Nuclei (%) [5]: 39%; Population Tubulin-Different-Phenotype (%) [5]: 2%; Total Cell Count [5]: 606; Population Apoptotic (%) [6]: 13%; Population Fragmented Nuclei (%) [6]: 7%; Population Healthy Nuclei (%) [6]: 62%; Population Hoechst High Intensity Objects (%) [6]: 3%; Population Membrane Permeable-Phenotype (%) [6]: 3%; Population Mitochondria Different-Phenotype (%) [6]: 16%; Population Mitotic Cells (%) [6]: 86%; Population Normal (%) [6]: 96%; Population Pyknosed Nuclei (%) [6]: 30%; Population Tubulin-Different-Phenotype (%) [6]: 15%; Total Cell Count [6]: 1183; Population Apoptotic (%) [1]: 12%; Population Fragmented Nuclei (%) [1]: 20%; Population Healthy Nuclei (%) [1]: 22%; Population Hoechst High Intensity Objects (%) [1]: 17%; Population Membrane Permeable-Phenotype (%) [1]: 16%; Population Mitochondria Different-Phenotype (%) [1]: 16%; Population Mitotic Cells (%) [1]: 87%; Population Normal (%) [1]: 82%; Population Pyknosed Nuclei (%) [1]: 56%; Population Tubulin-Different-Phenotype (%) [1]: 47%; Total Cell Count [1]: 637; Population Apoptotic (%) [2]: 9%; Population Fragmented Nuclei (%) [2]: 15%; Population Healthy Nuclei (%) [2]: 27%; Population Hoechst High Intensity Objects (%) [2]: 2%; Population Membrane Permeable-Phenotype (%) [2]: 4%; Population Mitochondria Different-Phenotype (%) [2]: 32%; Population Mitotic Cells (%) [2]: 90%; Population Normal (%) [2]: 97%; Population Tubulin-Different-Phenotype (%) [2]: 70%; Total Cell Count [2]: 1182; Population Apoptotic (%) [7]: 17%; Population Fragmented Nuclei (%) [7]: 22%; Population Healthy Nuclei (%) [7]: 46%; Population Hoechst High Intensity Objects (%) [7]: 9%; Population Membrane Permeable-Phenotype (%) [7]: 6%; Population Mitochondria Different-Phenotype (%) [7]: 5%; Population Mitotic Cells (%) [7]: 82%; Population Normal (%) [7]: 90%; Population Pyknosed Nuclei (%) [7]: 30%; Population Tubulin-Different-Phenotype (%) [7]: 6%; Total Cell Count [7]: 590; Population Apoptotic (%) [8]: 16%; Population Fragmented Nuclei (%) [8]: 7%; Population Healthy Nuclei (%) [8]: 58%; Population Hoechst High Intensity Objects (%) [8]: 4%; Population Membrane Permeable-Phenotype (%) [8]: 5%; Population Mitochondria Different-Phenotype (%) [8]: 14%; Population Mitotic Cells (%) [8]: 83%; Population Normal (%) [8]: 95%; Population Pyknosed Nuclei (%) [8]: 33%; Population Tubulin-Different-Phenotype (%) [8]: 32%; Total Cell Count [8]: 1164; Population Apoptotic (%) [3]: 21%; Population Fragmented Nuclei (%) [3]: 27%; Population Healthy Nuclei (%) [3]: 26%; Population Hoechst High Intensity Objects (%) [3]: 18%; Population Membrane Permeable-Phenotype (%) [3]: 12%; Population Mitochondria Different-Phenotype (%) [3]: 32%; Population Mitotic Cells (%) [3]: 78%; Population Normal (%) [3]: 81%; Population Pyknosed Nuclei (%) [3]: 46%; Population Tubulin-Different-Phenotype (%) [3]: 56%; Total Cell Count [3]: 609; Population Apoptotic (%) [4]: 20%; Population Fragmented Nuclei (%) [4]: 15%; Population Healthy Nuclei (%) [4]: 39%; Population Hoechst High Intensity Objects (%) [4]: 3%; Population Membrane Permeable-Phenotype (%) [4]: 3%; Population Mitochondria Different-Phenotype (%) [4]: 53%; Population Mitotic Cells (%) [4]: 79%; Population Normal (%) [4]: 96%; Population Pyknosed Nuclei (%) [4]: 44%; Population Tubulin-Different-Phenotype (%) [4]: 80%; Total Cell Count [4]: 1042
